Assay results from ChEMBL document CHEMBL1148141, “New labdene iterpenes from Eupatorium glutinosum” (2002).
≈ marks a conversion by molar mass, not a printed value. Calls of active or inactive are those of the source. No cut-off for these calls is given here.

What was measured:
Staphylococcus aureus [1] = test: Antibacterial activity against Staphylococcus aureus IAM 1011 at 10 ug/disk after 18 hrs by agar overlay method; assay type: functional, organism-based
Method in brief: (§1)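 Agar overlay: bacteria grown in nutrient broth (50-100 µL) mixed into 3 mL melted 0.7% soft nutrient agar at 40 °C, poured over 20 mL 1.5% nutrient agar plates; 10 µL sample deposited on solidified agar; inhibition zone diameter read after 18 h at 37 °C. Methanol as solvent control.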

Staphylococcus aureus [2] = test: Antibacterial activity against Staphylococcus aureus IAM 1011 by two fold dilution method; assay type: functional
Pseudomonas aeruginosa [3] = test: Antibacterial activity against Pseudomonas aeruginosa IAM 1275 by two fold dilution method; assay type: functional
Bacillus cereus [4] = test: Antibacterial activity against Bacillus cereus IAM 1069 at 10 ug/disk after 18 hrs by agar overlay method; assay type: functional, organism-based; method in brief: as §1
Pseudomonas aeruginosa [5] = test: Antibacterial activity against Pseudomonas aeruginosa IAM 1275 at 10 ug/disk after 18 hrs by agar overlay method; assay type: functional, organism-based; method in brief: as §1
CCRF S-180 = test: Cytotoxicity against mouse S180 cells by MTT assay; assay type: functional, cell-based
Escherichia coli [6] = test: Antibacterial activity against Escherichia coli IAM 1268 by two fold dilution method; assay type: functional
Escherichia coli [7] = test: Antibacterial activity against Escherichia coli IAM 1268 at 10 ug/disk after 18 hrs by agar overlay method; assay type: functional, organism-based; method in brief: as §1
Bacillus cereus [8] = test: Antibacterial activity against Bacillus cereus IAM 1069 by two fold dilution method; assay type: functional

| MIC (Staphylococcus aureus [2]) [µg/mL] | MIC (Pseudomonas aeruginosa [3]) [µg/mL] | MIC (Escherichia coli [6]) [µg/mL] | MIC (Bacillus cereus [8]) [µg/mL] | Compound | Activity (Staphylococcus aureus [1]) | Activity (Bacillus cereus [4]) | Activity (Pseudomonas aeruginosa [5]) | Activity (CCRF S-180) | Activity (Escherichia coli [7]) |
| --- | --- | --- | --- | --- | --- | --- | --- | --- | --- |
| 256 (≈ 756 µM) | 64 (≈ 189 µM) | 128 (≈ 378 µM) | 128 (≈ 378 µM) | CC(CCO)CC[C@@H]1C(C(=O)O)=CC[C@@H]2C(C)(C)[C@H](O)CC[C@@]12C (some centres not stated) | Active | Active | Active | inactive | Active |
|  | 256 (≈ 511 µM) | 128 (≈ 256 µM) |  | CC(CCO)CC[C@@H]1C(C(=O)O)=CC[C@@H]2C(C)(C)[C@H](O[C@@H]3O[C@H](CO)[C@@H](O)[C@H](O)[C@H]3O)CC[C@@]12C (some centres not stated) |  |  |  | inactive |  |
